Measurements as given in ChEMBL document CHEMBL4024748, “Development of Potent Type I Protein Arginine Methyltransferase (PRMT) Inhibitors of Leukemia Cell Proliferation” (J Med Chem, 2017).
Active and inactive are the calls of the source. No cut-off for these calls is given here.

Key:
[1] = molecular target: Histone-lysine N-methyltransferase, H3 lysine-79 specific (Homo sapiens) (UniProt Q8TEK3); assay: Inhibition of DOT1L (unknown origin) at 100 uM incubated for 15 mins followed by substrate addition measured after 60 mins by Alpha screen assay
Chain of Histone-lysine N-methyltransferase, H3 lysine-79 specific (Homo sapiens) (Q8TEK3 whole entry, looked up, the tested form may be a part): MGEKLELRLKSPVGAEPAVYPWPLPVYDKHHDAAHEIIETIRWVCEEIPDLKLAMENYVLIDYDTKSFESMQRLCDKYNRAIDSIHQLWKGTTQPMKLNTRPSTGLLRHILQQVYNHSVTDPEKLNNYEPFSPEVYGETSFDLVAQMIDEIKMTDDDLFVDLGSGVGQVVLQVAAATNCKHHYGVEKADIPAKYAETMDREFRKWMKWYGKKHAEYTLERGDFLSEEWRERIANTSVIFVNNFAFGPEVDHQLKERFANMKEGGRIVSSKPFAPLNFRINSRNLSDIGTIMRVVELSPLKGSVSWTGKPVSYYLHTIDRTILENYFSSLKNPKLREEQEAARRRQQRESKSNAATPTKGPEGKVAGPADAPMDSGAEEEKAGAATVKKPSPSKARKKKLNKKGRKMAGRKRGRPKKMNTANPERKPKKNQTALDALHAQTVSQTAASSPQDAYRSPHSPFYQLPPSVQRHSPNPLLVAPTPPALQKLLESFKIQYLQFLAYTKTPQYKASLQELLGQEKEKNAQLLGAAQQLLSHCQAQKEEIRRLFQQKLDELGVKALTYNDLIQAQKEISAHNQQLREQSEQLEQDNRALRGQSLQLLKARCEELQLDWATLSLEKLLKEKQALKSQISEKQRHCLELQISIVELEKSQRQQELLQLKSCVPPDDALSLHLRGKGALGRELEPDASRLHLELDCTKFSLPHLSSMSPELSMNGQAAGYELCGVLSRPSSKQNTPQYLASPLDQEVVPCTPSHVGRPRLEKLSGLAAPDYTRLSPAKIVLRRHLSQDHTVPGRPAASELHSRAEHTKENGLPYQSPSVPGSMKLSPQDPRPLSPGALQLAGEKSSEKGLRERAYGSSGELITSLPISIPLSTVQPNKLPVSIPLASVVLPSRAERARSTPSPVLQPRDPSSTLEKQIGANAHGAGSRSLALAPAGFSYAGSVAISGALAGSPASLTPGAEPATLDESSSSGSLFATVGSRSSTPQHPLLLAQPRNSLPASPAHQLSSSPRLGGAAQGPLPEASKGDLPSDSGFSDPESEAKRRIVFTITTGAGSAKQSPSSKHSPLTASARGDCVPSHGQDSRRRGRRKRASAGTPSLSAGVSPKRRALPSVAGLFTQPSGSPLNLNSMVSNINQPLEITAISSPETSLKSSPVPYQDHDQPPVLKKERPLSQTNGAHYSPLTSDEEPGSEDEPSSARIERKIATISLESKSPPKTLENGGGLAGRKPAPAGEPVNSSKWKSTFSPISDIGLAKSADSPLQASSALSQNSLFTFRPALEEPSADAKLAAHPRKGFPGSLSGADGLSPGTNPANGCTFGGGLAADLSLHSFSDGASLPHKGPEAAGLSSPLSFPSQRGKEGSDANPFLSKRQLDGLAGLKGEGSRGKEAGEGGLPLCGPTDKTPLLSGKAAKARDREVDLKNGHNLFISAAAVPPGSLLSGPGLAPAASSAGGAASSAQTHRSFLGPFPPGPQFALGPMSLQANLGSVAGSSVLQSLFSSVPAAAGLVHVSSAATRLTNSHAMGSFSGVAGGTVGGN
Summary of the method: (§1)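 DOT1L by AlphaScreen. Enzyme and substrate in 1x assay buffer, compound at 1% DMSO final. Enzyme preincubated with compound 15 min at room temperature, substrate added, reaction 60 min at room temperature. Acceptor/donor bead mix added and incubated 60 min at room temperature under subdued light.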

[2] = molecular target: Histone-arginine methyltransferase CARM1 (Homo sapiens, UniProt Q86X55); assay: Inhibition of PRMT4 (unknown origin) incubated for 15 mins followed by substrate addition measured after 60 mins by AlphaLisa method
Summary of the method: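 Enzyme preincubated with compound for 15 min at room temperature in 1x assay buffer (final DMSO 1%), then substrate added. The reaction ran for 60 min at room temperature. AlphaLISA bead mix was then added and incubated for 60 min at room temperature in subdued light. The luminescent signal was read and IC50 derived by curve fitting.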

[3] = molecular target: Protein arginine N-methyltransferase 1 (Homo sapiens) (UniProt Q99873); assay: Inhibition of PRMT1 in human MV411 cells assessed as reduction in H4R3me2a levels after 48 hrs by Western blot analysis; type: cell-based
Chain of Protein arginine N-methyltransferase 1 (Homo sapiens) (Q99873 whole entry, looked up): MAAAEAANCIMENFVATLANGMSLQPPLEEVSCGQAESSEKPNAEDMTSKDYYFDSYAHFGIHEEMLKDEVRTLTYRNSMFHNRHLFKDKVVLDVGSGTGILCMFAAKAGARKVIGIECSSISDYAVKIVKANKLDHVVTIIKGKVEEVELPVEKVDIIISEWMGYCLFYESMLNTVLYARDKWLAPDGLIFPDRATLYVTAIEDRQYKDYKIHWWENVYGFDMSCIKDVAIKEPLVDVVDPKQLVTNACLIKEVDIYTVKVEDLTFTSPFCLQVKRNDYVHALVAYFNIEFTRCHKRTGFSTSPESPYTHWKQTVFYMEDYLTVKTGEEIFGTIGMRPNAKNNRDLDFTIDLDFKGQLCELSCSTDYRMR
Summary of the method: (§2)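 MV4-11 cells treated with compound for 48 h. ADMA, SDMA and H4R3me2a read by western blot. Blots blocked in 5% nonfat milk in PBST, primary antibodies overnight at 4°C, HRP anti-rabbit secondary at 1:10000 for 1 h.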

MV4-11 [4] = assay: Downregulation of HOXA9 mRNA levels in human MV4-11 cells by qRT-PCR analysis; type: functional, cell-based
Summary of the method: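 MV4-11 cells treated with compound. mRNA measured by SYBR Green qRT-PCR with B2M as internal control. Fold change from ΔΔCt. Samples run in triplicate, mean ± SD.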

[5] = molecular target: Histone-lysine N-methyltransferase EZH2 (Homo sapiens) (UniProt Q15910); assay: Inhibition of EZH2 (unknown origin) at 100 uM incubated for 15 mins followed by substrate addition measured after 60 mins by radioisotope assay
Chain of Histone-lysine N-methyltransferase EZH2 (Homo sapiens) (Q15910 whole entry, looked up): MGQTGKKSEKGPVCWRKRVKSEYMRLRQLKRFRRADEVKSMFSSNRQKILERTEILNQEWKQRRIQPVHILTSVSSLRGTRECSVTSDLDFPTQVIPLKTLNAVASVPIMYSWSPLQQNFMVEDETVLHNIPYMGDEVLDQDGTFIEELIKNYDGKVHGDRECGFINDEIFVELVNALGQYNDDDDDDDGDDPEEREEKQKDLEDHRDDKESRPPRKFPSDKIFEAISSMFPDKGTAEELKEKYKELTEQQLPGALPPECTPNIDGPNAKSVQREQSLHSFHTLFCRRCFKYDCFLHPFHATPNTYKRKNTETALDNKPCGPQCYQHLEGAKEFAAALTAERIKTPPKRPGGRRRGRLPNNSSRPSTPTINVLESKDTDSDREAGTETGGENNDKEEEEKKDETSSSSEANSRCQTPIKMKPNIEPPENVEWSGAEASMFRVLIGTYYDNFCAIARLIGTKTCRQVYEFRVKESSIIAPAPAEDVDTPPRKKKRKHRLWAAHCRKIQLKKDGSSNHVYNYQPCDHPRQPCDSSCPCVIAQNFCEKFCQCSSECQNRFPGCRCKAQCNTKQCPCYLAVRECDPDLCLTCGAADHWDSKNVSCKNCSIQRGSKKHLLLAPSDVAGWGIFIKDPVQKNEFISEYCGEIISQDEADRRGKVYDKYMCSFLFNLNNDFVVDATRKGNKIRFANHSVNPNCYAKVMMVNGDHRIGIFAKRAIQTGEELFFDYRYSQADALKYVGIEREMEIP

RS4-11 = assay: Cytotoxicity against human RS4:11 cells assessed as decrease in cell viability after 96 hrs by Cell-Titer Glo assay; type: functional, cell-based
Summary of the method: (§3)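 Cells kept at 37°C, 5% CO2, exposed to compound or DMSO control for 96 h. Viability read by CellTiter-Glo luminescence after 2 min shaking to lyse and 10 min at room temperature. Triplicate wells, normalised to control cells. For long-term growth, log-phase seeding densities; cells counted and replated to the starting density with fresh compound on days 4 and 8.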

[6] = molecular target: Histone-lysine N-methyltransferase SUV39H1 (Homo sapiens) (UniProt O43463); assay: Inhibition of SUV39H1 (unknown origin) at 50 uM incubated for 15 mins followed by substrate addition measured after 60 mins by AlphaLisa method
Summary of the method: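 SUV39H1 AlphaLISA at 50 and 100 µM compound, 1% DMSO final. Enzyme preincubated 15 min at room temperature, substrate reaction 60 min at RT. Bead mix then added for 60 min at RT in subdued light before signal collection.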

KOPN-8 = assay: Cytotoxicity against human KOPN8 cells assessed as decrease in cell viability after 96 hrs by Cell-Titer Glo assay; type: functional, cell-based; summary of the method: as §3
[7] = molecular target: Histone-lysine N-methyltransferase 2A (Homo sapiens) (UniProt Q03164); assay: Inhibition of MLL1 (unknown origin) at 100 uM incubated for 15 mins followed by substrate addition measured after 60 mins by AlphaLisa method
Summary of the method: (§4)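 AlphaLISA. Enzyme and substrate in 1x assay buffer, compound at 1% DMSO final. Enzyme preincubated with compound 15 min at room temperature, then substrate added. Reaction 60 min at room temperature, then bead mix added and incubated 60 min under subdued light before signal read.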

[8] = molecular target: Protein arginine N-methyltransferase 6 (Homo sapiens, UniProt Q96LA8); assay: Inhibition of PRMT6 (unknown origin) incubated for 15 mins followed by substrate addition measured after 60 mins by AlphaLisa method; summary of the method: as §4
Chain of Protein arginine N-methyltransferase 6 (Q96LA8 whole entry): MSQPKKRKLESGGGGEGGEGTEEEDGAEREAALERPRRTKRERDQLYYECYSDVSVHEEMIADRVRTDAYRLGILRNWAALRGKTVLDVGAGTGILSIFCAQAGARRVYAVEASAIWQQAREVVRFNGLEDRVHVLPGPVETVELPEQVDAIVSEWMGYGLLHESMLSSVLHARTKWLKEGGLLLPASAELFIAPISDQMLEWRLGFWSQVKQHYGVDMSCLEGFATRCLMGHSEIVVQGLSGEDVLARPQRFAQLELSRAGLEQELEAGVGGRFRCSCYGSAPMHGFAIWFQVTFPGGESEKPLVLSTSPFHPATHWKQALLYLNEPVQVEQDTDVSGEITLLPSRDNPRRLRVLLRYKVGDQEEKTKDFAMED

[9] = molecular target: Histone-lysine N-methyltransferase PRDM9 (Homo sapiens) (UniProt Q9NQV7); assay: Inhibition of PRDM9 (unknown origin) at 50 uM incubated for 15 mins followed by substrate addition measured after 60 mins by AlphaLisa method; summary of the method: as §4
Chain of Histone-lysine N-methyltransferase PRDM9 (Homo sapiens) (Q9NQV7 whole entry): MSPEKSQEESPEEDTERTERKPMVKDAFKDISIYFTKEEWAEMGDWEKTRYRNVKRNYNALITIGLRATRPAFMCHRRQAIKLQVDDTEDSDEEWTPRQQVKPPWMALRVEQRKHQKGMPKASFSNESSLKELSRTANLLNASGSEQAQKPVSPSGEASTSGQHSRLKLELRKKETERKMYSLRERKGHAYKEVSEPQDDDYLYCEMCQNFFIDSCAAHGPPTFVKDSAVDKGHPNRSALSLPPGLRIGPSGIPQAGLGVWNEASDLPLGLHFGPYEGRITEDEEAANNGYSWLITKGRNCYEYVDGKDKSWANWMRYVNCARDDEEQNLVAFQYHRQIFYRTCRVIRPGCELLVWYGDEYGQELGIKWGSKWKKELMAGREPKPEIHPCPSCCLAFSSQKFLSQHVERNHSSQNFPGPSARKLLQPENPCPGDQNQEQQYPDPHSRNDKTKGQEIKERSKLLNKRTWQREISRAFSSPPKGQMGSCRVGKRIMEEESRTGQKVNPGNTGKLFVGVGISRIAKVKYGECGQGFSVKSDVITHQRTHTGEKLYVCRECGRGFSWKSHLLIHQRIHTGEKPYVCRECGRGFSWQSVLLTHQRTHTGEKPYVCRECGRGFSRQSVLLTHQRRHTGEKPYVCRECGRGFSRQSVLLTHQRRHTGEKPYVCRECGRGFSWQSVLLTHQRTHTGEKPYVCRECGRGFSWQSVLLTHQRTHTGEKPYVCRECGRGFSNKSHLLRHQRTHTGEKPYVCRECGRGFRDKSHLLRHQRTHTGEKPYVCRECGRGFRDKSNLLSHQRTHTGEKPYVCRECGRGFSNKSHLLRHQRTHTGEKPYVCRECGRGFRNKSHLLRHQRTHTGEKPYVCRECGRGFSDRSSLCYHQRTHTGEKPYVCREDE

[10] = molecular target: Protein arginine N-methyltransferase 5 (Homo sapiens, UniProt O14744); assay: Inhibition of PRMT5 (unknown origin) incubated for 15 mins followed by substrate addition measured after 60 mins by AlphaLisa method; summary of the method: as §4
Chain of Protein arginine N-methyltransferase 5 (O14744 whole entry): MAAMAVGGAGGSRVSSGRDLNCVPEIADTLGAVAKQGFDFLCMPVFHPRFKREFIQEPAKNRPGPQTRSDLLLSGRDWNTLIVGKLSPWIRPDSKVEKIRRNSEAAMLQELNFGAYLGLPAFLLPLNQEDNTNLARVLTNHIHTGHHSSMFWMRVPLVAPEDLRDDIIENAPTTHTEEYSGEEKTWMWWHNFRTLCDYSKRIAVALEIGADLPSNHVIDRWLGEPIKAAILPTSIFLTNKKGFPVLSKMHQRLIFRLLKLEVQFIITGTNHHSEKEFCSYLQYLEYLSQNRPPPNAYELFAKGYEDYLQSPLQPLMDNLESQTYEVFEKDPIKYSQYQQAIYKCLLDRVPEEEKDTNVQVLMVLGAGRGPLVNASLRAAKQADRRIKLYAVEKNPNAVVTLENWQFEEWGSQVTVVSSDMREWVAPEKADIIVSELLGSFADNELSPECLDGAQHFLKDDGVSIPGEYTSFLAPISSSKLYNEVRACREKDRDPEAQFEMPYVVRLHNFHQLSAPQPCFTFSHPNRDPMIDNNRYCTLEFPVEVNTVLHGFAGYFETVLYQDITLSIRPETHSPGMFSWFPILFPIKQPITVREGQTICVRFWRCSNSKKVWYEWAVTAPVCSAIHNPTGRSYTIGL

[11] = molecular target: Protein arginine N-methyltransferase 1 (Homo sapiens) (UniProt Q99873); assay: Inhibition of PRMT1 in human MV411 cells assessed as increase in SDMA levels after 48 hrs by Western blot analysis; type: cell-based; summary of the method: as §2
[12] = molecular target: Histone-lysine N-methyltransferase EZH2 (Homo sapiens) (UniProt Q15910); assay: Inhibition of EZH2 (unknown origin) at 50 uM incubated for 15 mins followed by substrate addition measured after 60 mins by radioisotope assay
[13] = molecular target: Histone-lysine N-methyltransferase, H3 lysine-79 specific (Homo sapiens) (UniProt Q8TEK3); assay: Inhibition of DOT1L (unknown origin) at 50 uM incubated for 15 mins followed by substrate addition measured after 60 mins by Alpha screen assay; summary of the method: as §1
[14] = molecular target: Protein arginine N-methyltransferase 1 (Rattus norvegicus) (UniProt Q63009); assay: Binding affinity to rat His-tagged PRMT1 (11 to 353 residues) expressed in Escherichia coli BL21(DE3) at 200 uM by 1D 1H CPMG-NMR spectroscopic method
Chain of Protein arginine N-methyltransferase 1 (Rattus norvegicus) (Q63009 whole entry, looked up, the tested form may be a part): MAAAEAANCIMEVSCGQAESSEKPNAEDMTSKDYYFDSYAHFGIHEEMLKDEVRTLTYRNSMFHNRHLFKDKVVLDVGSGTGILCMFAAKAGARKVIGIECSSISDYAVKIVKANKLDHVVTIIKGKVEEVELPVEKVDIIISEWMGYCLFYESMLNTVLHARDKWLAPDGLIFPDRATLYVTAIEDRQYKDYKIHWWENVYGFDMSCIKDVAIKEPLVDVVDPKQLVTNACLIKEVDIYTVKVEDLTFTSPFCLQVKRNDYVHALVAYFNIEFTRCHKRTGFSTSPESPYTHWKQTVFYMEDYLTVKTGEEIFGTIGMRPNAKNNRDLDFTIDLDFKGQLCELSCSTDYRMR
Summary of the method: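 Rat PRMT1 (11–353), N-His6, expressed in E. coli BL21(DE3) with 0.4 mM IPTG at 16°C. Purified by Ni affinity and Superdex200. NMR used 5 µM PRMT1 in phosphate buffer pH 7.4 (20 mM NaH2PO4, 20 mM Na2HPO4, 100 mM NaCl) in D2O. Ligand at 200 µM in 5% DMSO-d6. CPMG run with 5, 2 and 1 µM PRMT1, plus STD.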

[15] = molecular target: Protein arginine N-methyltransferase 1 (Rattus norvegicus) (UniProt Q63009); assay: Non-competitive inhibition of rat His-tagged PRMT1 (11 to 353 residues) expressed in Escherichia coli BL21(DE3) in presence of varying concentrations of biotinylated H4 peptide (1 to 21 residues) substrate and fixed [3H]SAM concentration
Summary of the method: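 Kinetic mode-of-action study using the radiolabel method with His6-rPRMT1(11–353). IC50 measured at varied peptide substrate or varied SAM concentrations, with the other component fixed. 15 min enzyme–compound preincubation, then 60 min reaction at RT with [3H]-SAM, Flashplate capture and Microbeta counting.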

MV4-11 [16] = assay: Antiproliferative activity against human MV4-11 cells assessed as decrease in cell viability at 0.1 to 1000 uM by Cell-Titer Glo assay; type: functional, cell-based; settings: TDE = time-dependent effect; summary of the method: as §3
[17] = molecular target: Histone-lysine N-methyltransferase 2A (Homo sapiens) (UniProt Q03164); assay: Inhibition of MLL1 (unknown origin) at 50 uM incubated for 15 mins followed by substrate addition measured after 60 mins by AlphaLisa method; summary of the method: as §4
[18] = molecular target: Histone-lysine N-methyltransferase PRDM9 (Homo sapiens) (UniProt Q9NQV7); assay: Inhibition of PRDM9 (unknown origin) at 100 uM incubated for 15 mins followed by substrate addition measured after 60 mins by AlphaLisa method; summary of the method: as §4

inhibition [1]: Active
IC50 [2]: 0.063 µM
inhibition [3]: Dose-dependent effect
inhibition [5]: Active
inhibition [6]: Active
inhibition [7]: Active
IC50 [8]: 0.0012 µM
inhibition [9]: Active
IC50 [10]: > 100 µM
inhibition [11]: Dose-dependent effect
inhibition [12]: Active
inhibition [13]: Active
Activity [14]: Active
inhibition [15]: Active
inhibition [17]: Active
inhibition [18]: Active
SMILES: CN(CCN)Cc1ccccc1Sc1ccccc1Cl
Activity (MV4-11 [4]): Dose-dependent effect
Activity (RS4-11): Dose-dependent effect
Activity (KOPN-8): Dose-dependent effect
Activity (MV4-11 [16]): Tde
